# Screening data (PubChem)
# SIAE inh = human SIAE inhibitors, primary screen, biochemical, fluorescence polarization, FP-Rh probe, 1536-well HTS; inhibition, % at 9.66 µM; AID 1053197, 2014; Sialate O-acetylesterase (Homo sapiens), Q9HAT2; hit rate 0.69% among 370,000; SIAE FP-Rh probe binding;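 active means inhibition above a cutoff: mean of compounds within the control limits plus 3 SD of those, cut at about 17% in these data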
# HTRA1 inh = HTRA1 serine protease inhibitors, primary screen, biochemical, fluorescence polarization, HTS; recombinant HTRA1, FP-rhodamine activity-based probe; inhibition, % at 5.96 µM; hit rate 0.5% among 340,000; in the data active means inhibition above about 36%
# PRMT1 inh = PRMT1 methyltransferase inhibitors, primary screen, biochemical, fluorescence polarization. Protein arginine N-methyltransferase 1 (Homo sapiens), Q99873. recombinant PRMT1, activity-based probe fluorescence polarization. hit rate 1.3% among 370,000. inhibition, % at 2.79 µM. AID 652257, 2013;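 active means inhibition above about 21% made by adding two undisclosed values, limit read from the data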
# Target sequence (Q99873 whole entry, looked up): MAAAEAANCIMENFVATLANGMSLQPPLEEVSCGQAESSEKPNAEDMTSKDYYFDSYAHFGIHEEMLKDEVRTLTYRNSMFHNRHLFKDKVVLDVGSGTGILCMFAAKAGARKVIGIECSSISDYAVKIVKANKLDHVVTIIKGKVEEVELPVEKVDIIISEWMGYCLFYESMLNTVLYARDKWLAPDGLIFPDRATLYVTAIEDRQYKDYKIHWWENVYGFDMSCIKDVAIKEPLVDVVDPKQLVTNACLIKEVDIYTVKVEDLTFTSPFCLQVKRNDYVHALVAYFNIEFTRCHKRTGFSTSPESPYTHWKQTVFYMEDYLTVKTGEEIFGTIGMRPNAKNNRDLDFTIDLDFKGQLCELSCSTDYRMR
# TCR CD3 inh = inhibitors of human TCR-CD3 interaction, primary screen, biochemical, fluorescence, TAMRA-labeled TCR probe; inhibition, % at 9.4 µM; hit rate 0.37% among 360,000; AID 651800, 2012; in the data active means inhibition above about 19%;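 further: recombinant mutant TCR 2C K166C tagged with TAMRA read by polarization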
# mABHD4 FP = ABHD4 inhibitors, primary screen, biochemical, fluorescence polarization, mouse | AID 720543, 2013 | hit rate 0.54% among 370,000 | (Lyso)-N-acylphosphatidylethanolamine lipase (Mus musculus), Q8VD66 | inhibition, % at 8.92 µM | purified mABHD4, FP-Rh probe fluorescence polarization;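 active means inhibition exceeding the mean over every tested compound plus 3 SD, cut at about 30% in these data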
#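 Test system: mouse ABHD4 enzyme, wild type. Reagent: FP-Rh fluorescent activity-based probe, added after compound pre-incubation. Timing: pre-incubation 45 min, probe exposure 60 min, at 25 °C. Technique: FP readout, ex 525 nm / em 598 nm. Benchmarks: high control S159A mutant with DMSO, low control median of compound wells.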
# mABHD4 conf = ABHD4 inhibitors, retest, confirmation, biochemical, fluorescence polarization, mouse; shares compounds with mABHD4 FP; purified mABHD4, FP-Rh probe fluorescence polarization; inhibition, % at 8.92 µM; hit rate 55% among 1,800; AID 720658, 2013;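 active means mean inhibition across replicates above the hit cutoff set in the primary screen, cut at about 30% in these data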
# A number is an active result; 0 = inactive; - = no result shown; + = active, no number; ! = not confirmed by another sample. An excerpt weighted towards active compounds, which were near 2.7% of everything screened.
SMILES,SIAE inh,HTRA1 inh,PRMT1 inh,TCR CD3 inh,mABHD4 FP,mABHD4 conf
N#C/C(=C\c1c(Oc2ccccc2F)nc2ccccn2c1=O)C(=O)NC1CCS(=O)(=O)C1 (stereo not given),0,0,0,0,0,-
Cc1cc2nc(-c3ccc(SCc4ccccc4C#N)nc3)[nH]c2cc1C,0,0,0,0,0,-
CN(C)CCNC(=O)c1cc2c(s1)-c1ccc(Cl)cc1SC2,0,0,0,0,0,-
Oc1ccc(NC(=S)Nc2ccccc2)cc1,0,0,0,0,42,0
O=C1NC[C@H](CCCCN2CCN(CC3CCCCC3)C(=O)C2=O)N(CCc2ccccc2)C1=O,0,-,0,0,0,-
Cc1cccc(N=Cc2cc3c(cc2[N+](=O)[O-])OCO3)c1,0,40,0,0,41,0
CC1CCN(c2ccc(C(=O)O)cc2NS(=O)(=O)c2ccc(C(C)(C)C)cc2)CC1,0,-,0,-,42,52
COc1ccc(C(NC(C)=O)c2ccc3cccnc3c2O)c(OC)c1 (stereo not given),-,0,-,-,-,-
CC1CCN(c2ccc(C(=O)O)cc2NS(=O)(=O)c2ccccc2[N+](=O)[O-])CC1,0,-,0,-,44,42
COC(=O)[C@@H](Cc1c[nH]c2ccccc12)NCc1cccc(B(O)O)c1,0,0,0,0,67,61
CC(C)(C)C(=O)N(Cc1ccc(Cl)cc1)c1cnccn1,0,0,0,0,0,-
COC(=O)c1ccc(OC(=O)CCc2cc(OC)c(OC)c(OC)c2)cc1,0,0,0,0,0,-
Cc1ccccc1-c1csc(C(C)(O)c2ccc(F)c(F)c2)n1 (stereo not given),0,-,0,0,0,-
CCC(C)Sc1cc(-c2nc3ccccn3c2NC2CCCCC2)ccc1OC (stereo not given),0,0,0,0,47,45
COc1ccc(NC(=O)N(C)[C@H]2C[C@H]3c4[nH]c5ccccc5c4CCN3C(=O)[C@H]2CO)cc1,0,0,0,0,0,-
O=C1C=C(c2ccccc2)C(=O)N1Nc1ccccc1,0,0,22,0,31,0
CN1CCC(N[C@@H](Cc2c[nH]c3ccccc23)C(=O)NCCCc2ccccc2)(C(=O)NCCc2c[nH]c3ccccc23)CC1,0,-,0,-,0,-
CCC(C)Sc1cc(-c2nc3cc(C)ccn3c2NC2CCCCC2)ccc1OC (stereo not given),0,0,0,0,31,67
CCN(CC)CCN1C(=O)C(=O)/C(=C(/O)c2c(C)[nH]c(C(=O)OC)c2C)C1c1cccs1 (stereo not given),0,0,0,0,34,0
NNC(=O)c1cc2sccc2s1,0,0,0,0,0,-
CCSc1nc(=S)n(Cc2ccccc2)c(C)c1C(C)=O,0,0,0,0,0,-
O=c1[nH][nH]c2c([N+](=O)[O-])ccc(F)c12,0,-,0,0,36,34
Cc1ccc(S(=O)(=O)Nc2cccc(C(=O)NCC(C)(C)N3CCOCC3)c2)cc1F,0,0,0,0,0,-
COc1cc(/C=C/c2ccc3cccc(O)c3n2)c(Br)cc1O,0,0,0,0,30,69
CCCCNc1c(-c2ccc(SC3CCCCC3)cc2)nc2ccccn12,0,0,0,0,44,0
SMILES,SIAE inh,HTRA1 inh,PRMT1 inh,TCR CD3 inh,mABHD4 FP,mABHD4 conf
CC(CN1CCN(Cc2ccccc2)CC1)c1ccccc1 (stereo not given),0,0,0,0,30,0
COc1ccccc1NS(=O)(=O)c1ccc(O)c(C(=O)OCc2cccc([N+](=O)[O-])c2)c1,0,0,0,0,32,38
O=c1[nH]c2cc(Cl)cc([N+](=O)[O-])c2c2ccc(Cl)cc12,0,0,0,0,0,-
Cn1cc(CN2CCC(C(O)c3cccs3)CC2)c(-c2ccccc2F)n1 (stereo not given),0,0,0,0,48,0
Cn1c(=O)c2c(nc(SCc3nn[nH]n3)n2Cc2ccccc2F)n(C)c1=O,0,0,0,0,+,0
CCNc1nc(N)c([N+](=O)[O-])c(Nc2cccc(Cl)c2)n1,0,-,0,-,0,-
CCC(c1nnnn1CCOC)N(Cc1cc2cc(C)c(C)cc2[nH]c1=O)CC1CCCO1 (stereo not given),0,0,0,0,0,-
COCCNC(=O)C1(C)CCCN(C(=O)c2cc(F)cc(F)c2)C1 (stereo not given),0,-,0,0,0,-
CCCC(=O)Nc1nc(C)c(-c2csc(Nc3cc(OC)ccc3OC)n2)s1,0,0,0,0,32,58
COc1ccc(NC(=O)c2ccccc2NS(=O)(=O)c2ccc(C)cc2)c([N+](=O)[O-])c1,0,0,0,0,0,-
O=C(N1CCc2ccccc2C1)n1cc(C(O)(c2ccccc2)c2ccccc2)nn1,0,-,0,-,86,69
O=C(NC(=S)Nc1ccc(N2CCOCC2)cc1)c1ccco1,0,0,0,0,0,-
CCOc1cc([N+](=O)[O-])cc(/C=C2/NC(=O)N(Cc3ccccc3F)C2=O)c1O,0,0,0,0,31,54
O=C(COC(=O)CSc1ccc(Cl)cc1)NCCc1ccccc1,0,0,0,0,0,-
CC(C)C[C@H]1CN(CCCC[C@H]2CNC(=O)C(=O)N2CCc2ccc(O)cc2)C(=O)C(=O)N1CCC1CCCCC1,0,-,0,0,0,-
COCc1[nH]nc2c1C(c1cccc(C(F)(F)F)c1)N(c1ccc(OC)cc1)C2=O (stereo not given),0,-,0,0,0,-
CO[C@H]1C=CO[C@@]2(C)Oc3c(C)c(O)c4c(O)c(c(C=NN5CCN(C)CC5)c(O)c4c3C2=O)NC(=O)C(C)=CC=C[C@H](C)[C@H](O)[C@@H](C)[C@@H](O)[C@@H](C)[C@H](OC(C)=O)[C@@H]1C,0,0,0,0,33,0
CCCCNc1c(-c2ccc(SC(C)CC)cc2)nc2ccccn12 (stereo not given),0,0,0,0,40,69
Cc1ccn2c(NCc3ccccc3)c(-c3cccc(SC4CCCCC4)c3)nc2c1,0,0,0,0,30,31!
Brc1ccc(-c2csc(N3CCNCC3)n2)cc1,0,-,0,-,61,75
COc1ccc(S(=O)(=O)Nc2cc(Sc3ncn[nH]3)c(O)cc2C)cc1,0,-,0,0,0,-
O=C1C(=O)c2ccccc2C(O)=C1CC=C(Cl)Cl,0,0,0,0,38,0
CCOc1cc(C2C(C#N)=C(N)OC3=C2C(=O)CC(C)(C)C3)cc([N+](=O)[O-])c1O (stereo not given),0,0,0,0,0,-
CC1(C(=O)NC2CCCCC2)CCC(=O)N1CC(F)(F)F (stereo not given),0,-,0,0,0,-
Cc1ccc(-c2cc(-c3nnc(SCC(=O)N4c5ccccc5Sc5ccccc54)n3N)[nH]n2)cc1,0,-,0,-,0,-
